ChEMBL document CHEMBL1275306, “Synthesis and cytotoxicity evaluation of 1-[3-(9H-carbazol-4-yloxy)-2-hydroxypropyl]-3-aryl-1H-pyrazole-5-carboxylic acid derivatives” (Eur J Med Chem, 2010)
Calls of active or inactive are those of the source.

Experiments:
Format in all cases: functional, cell-based
SK-N-SH [1] = test: Cytotoxicity against human SK-N-SH cells after 48 hrs by SRB assay
Procedure, shortened: (§1)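 Cells grown in minimal essential medium with 10% FBS, penicillin and streptomycin, then exposed in triplicate to […] test agent or doxorubicin for 48 h at 37 °C under 5% CO2. Cells fixed with cold TCA, stained with 0.4% SRB in 1% acetic acid; bound dye dissolved in buffer, OD read at 565 nm. Viability expressed as % of untreated cells; IC50 by non-linear regression.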

A549 [2] = test: Cytotoxicity against human A549 cells after 48 hrs by SRB assay; procedure, shortened: as §1
MCF7 [3] = test: Cytotoxicity against human MCF7 cells after 48 hrs by SRB assay; procedure, shortened: as §1
SK-N-SH [4] = test: Cytotoxicity against human SK-N-SH cells at 0.1 to 5 uM by SRB assay; conditions: TDE = time-dependent effect; procedure, shortened: as §1
A549 [5] = test: Cytotoxicity against human A549 cells at 0.1 to 5 uM by SRB assay; conditions: TDE = time-dependent effect; procedure, shortened: as §1
MCF7 [6] = test: Cytotoxicity against human MCF7 cells at 0.1 to 5 uM by SRB assay; conditions: TDE = time-dependent effect; procedure, shortened: as §1
SK-N-SH [7] = test: Cytotoxicity against human SK-N-SH cells at 0.5 uM after 48 hrs by SRB assay
SK-N-SH [8] = test: Cytotoxicity against human SK-N-SH cells at 5 uM after 48 hrs by SRB assay; procedure, shortened: as §1
SK-N-SH [9] = test: Cytotoxicity against human SK-N-SH cells at 0.1 uM after 48 hrs by SRB assay; procedure, shortened: as §1

Measured: Activity

O=C(O)c1cc(-c2ccc([N+](=O)[O-])cc2)nn1CC(O)COc1cccc2[nH]c3ccccc3c12 (stereo not drawn)
active: SK-N-SH [1] Dose-dependent effect | A549 [2] Dose-dependent effect | MCF7 [3] Dose-dependent effect | SK-N-SH [4] tde | A549 [5] tde | MCF7 [6] tde | SK-N-SH [7]

COc1cccc(-c2cc(C(=O)O)n(CC(O)COc3cccc4[nH]c5ccccc5c34)n2)c1 (stereo not drawn)
active: SK-N-SH [1] Dose-dependent effect | A549 [2] Dose-dependent effect | MCF7 [3] Dose-dependent effect | SK-N-SH [4] tde | A549 [5] tde | MCF7 [6] tde | SK-N-SH [7]

O=C(O)c1cc(-c2cccc([N+](=O)[O-])c2)nn1CC(O)COc1cccc2[nH]c3ccccc3c12 (stereo not drawn)
active: SK-N-SH [1] Dose-dependent effect | A549 [2] Dose-dependent effect | MCF7 [3] Dose-dependent effect | SK-N-SH [4] tde | A549 [5] tde | MCF7 [6] tde | SK-N-SH [7]

O=C(O)c1cc(-c2ccccc2[N+](=O)[O-])nn1CC(O)COc1cccc2[nH]c3ccccc3c12 (stereo not drawn)
active: SK-N-SH [1] Dose-dependent effect | A549 [2] Dose-dependent effect | MCF7 [3] Dose-dependent effect | SK-N-SH [4] tde | A549 [5] tde | MCF7 [6] tde | SK-N-SH [7]

COc1ccc(-c2cc(C(=O)O)n(CC(O)COc3cccc4[nH]c5ccccc5c34)n2)cc1 (stereo not drawn)
active: SK-N-SH [1] Dose-dependent effect | A549 [2] Dose-dependent effect | MCF7 [3] Dose-dependent effect | SK-N-SH [4] tde | A549 [5] tde | MCF7 [6] tde | SK-N-SH [7] | SK-N-SH [8]

Cc1ccc(-c2cc(C(=O)O)n(CC(O)COc3cccc4[nH]c5ccccc5c34)n2)cc1 (stereo not drawn)
active: SK-N-SH [1] Dose-dependent effect | A549 [2] Dose-dependent effect | MCF7 [3] Dose-dependent effect | SK-N-SH [4] tde | A549 [5] tde | MCF7 [6] tde | SK-N-SH [7]

COc1cccc2c1C(=O)c1c(O)c3c(c(O)c1C2=O)C[C@@](O)(C(=O)CO)C[C@@H]3O[C@H]1C[C@H](N)[C@H](O)[C@H](C)O1
active: SK-N-SH [1] Dose-dependent effect | A549 [2] Dose-dependent effect | MCF7 [3] Dose-dependent effect | SK-N-SH [4] tde | A549 [5] tde | MCF7 [6] tde

Cc1cccc(-c2cc(C(=O)O)n(CC(O)COc3cccc4[nH]c5ccccc5c34)n2)c1 (stereo not drawn)
active: SK-N-SH [1] Dose-dependent effect | A549 [2] Dose-dependent effect | MCF7 [3] Dose-dependent effect | SK-N-SH [4] tde | A549 [5] tde | MCF7 [6] tde | SK-N-SH [9] | SK-N-SH [7] | SK-N-SH [8]
